Results as given in ChEMBL document CHEMBL1152239, “Development of mitochondria-targeted derivatives of resveratrol” (Bioorg Med Chem Lett, 2008).
Activity calls are given as the source filed them. No cut-off for these calls is given here.

Legend:
[1] = Drug uptake in rat liver mitochondria at 0.5 uM measured by TPP+ sensitive electrode; format: ADME; conditions: in vitro
[2] = tested on: C26; test: Cytotoxicity against mouse C26 cells at 5 uM by tetrazolium salt reduction assay; format: functional, cell-based
Outline: (§1)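 MTT (tetrazolium salt reduction) read-out after cells grew for 3 days with the compound present, tested at 1 and 5 µM. Cell lines were C-26 mouse colon tumor cells and fast- and slow-growing non-tumoral mouse embryonic fibroblasts. Each measurement was run in quadruplicate and reported as average ± s.d.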

[3] = tested on: MEF; test: Cytotoxicity against fast-growing MEF at 5 uM by tetrazolium salt reduction assay; format: functional, cell-based; conditions: Mus musculus; outline: as §1
[4] = tested on: HCT-116; test: Drug uptake in human HCT116 cells at 10 uM after 25 mins by fluorescence microscopic method; format: ADME, cell-based; conditions: hct-116, 25 min
Outline: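 Cultured HCT116 cells were imaged by fluorescence microscopy with excitation at 340 nm, just before compound addition and 25 min after it. Protonophore FCCP was then added and cells were imaged again 10 min later to check that the signal depends on membrane potential.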

[5] = tested on: MEF; test: Cytotoxicity against slow-growing MEF at 5 uM by tetrazolium salt reduction assay; format: cell-based; conditions: mouse; outline: as §1
[6] = Solubility in water; format: physicochemical

| Activity [1] | Activity [4] | solubility [6] [µM] | Structure (SMILES) | Activity [2] | Activity [3] | Activity [5] |
| --- | --- | --- | --- | --- | --- | --- |
| Active | Active | 97 | CC(=O)Oc1cc(/C=C/c2ccc(OCCCC[P+](c3ccccc3)(c3ccccc3)c3ccccc3)cc2)cc(OC(C)=O)c1.[I-] | Active | Active | Not Active |
|  | Active | 31.2 | Oc1cc(O)cc(/C=C/c2ccc(OCCCC[P+](c3ccccc3)(c3ccccc3)c3ccccc3)cc2)c1.[I-] | Active | Active | Not Active |
